KCNK3 block: human KCNK3 channel inhibition, primary screen | actives 0.84% (n = 340,000) | B-score at 10 µM | CHO-KCNK3 thallium flux, FluxOR fluorescence; active compounds read low;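 active = B-score under library mean minus 4 SD, starting fluorescence ratio at most library mean plus 5 SD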;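 also: more negative B-score means stronger inhibition of thallium flux through KCNK3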
Cl transport mod: modulators of human KCC2 chloride dependent transport | KCC2 cells, thallium flux FluoZin-2 fluorescence | actives 2.2% (n = 190,000) | Q9H2X9 | B-score of Tl+ flux slope (higher = more flux/activation; lower = inhibition) at 10 µM;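 active = thallium flux slope and its plate-corrected score both differing from the plate sample mean at a set confidence after two filtering rounds, in either direction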;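 also: slope of fluorescence scaled to starting intensity during 10 to 20 s after thallium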
KCNK9 inh: blocks the human KCNK9 two-pore domain potassium channel; actives 1.2% (n = 310,000); B-score at 10 µM; Q9NPC2; HEK293 KCNK9, FluxOR thallium flux fluorescence; active compounds read low;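 active = ratio B-score over 3 SD below the library mean, with starting fluorescence within 5 SD of its mean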;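 also: negative B-score means less thallium flux so channel inhibition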
KCNQ1 block: blocks the human KCNQ1 potassium channel. CHO-K1 KCNQ1, FluxOR thallium flux fluorescence; active compounds read high. B-score at 10 µM. actives 1.3% (n = 310,000);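 active = compounds whose thallium flux B-score, printed positive for inhibition, exceeds three library SD while starting fluorescence stays within three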;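 also: channel opened by potassium depolarization with thallium stimulus after 20 min compound exposure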
hERG rescue: shields human hERG channel from block by proarrhythmic agents; CHO-hERG, FluxOR thallium flux, dofetilide IC70 present; Q12809; AID 1511; activation (rescue from dofetilide block), less the hit threshold, % at 10 µM; actives 0.51% (n = 310,000);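 active = activation above the mean of controls blocked by dofetilide plus 5 SD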;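 also: thallium influx through hERG after potassium depolarization seen as dye fluorescence rise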
KCNQ1 act: human KCNQ1 channel potentiation or activation; AID 2648; CHO-K1 KCNQ1, thallium flux FluxOR fluorescence; active compounds read high; B-score at 10 µM; actives 0.35% (n = 310,000);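 active = fluorescence ratio B-score, a plate-corrected score, at least three library SD, with initial intensity B-score within 5 SD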
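Medium – assay buffer, equal DMSO in all wells · Material – CHO-K1 cell line with stable KCNQ1 potassium channel expression · Signal – kinetic FluxOR thallium fluorescence, 10-s 1-Hz baseline, 110-s post-stimulus read · Compound – single concentration per compound, DMSO matched to controls · Schedule – 37 °C overnight plating, 90-min dark dye load, 20-min compound pretreatment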
KCNK9 inh conf: confirmation of human KCNK9 potassium channel inhibitors; shares compounds with KCNK9 inh; HEK293 KCNK9 cells, FluxOR thallium flux fluorescence; inhibition, % at 10 µM; actives 43% (n = 4,900); AID 492992;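 active = thallium signal inhibited by more than 5 SD of the compound-free buffer control wells, on both duplicate plates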;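 also: 0% = assay buffer control wells without compound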
Kir2-1 spec: selectivity of KCNK9 modulators against mouse Kir2.1; shares compounds with KCNK9 inh; AID 492993; actives 4% (n = 4,900); inhibition, % at 10 µM; Kir2.1 cells, FluxOR thallium flux fluorescence;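 active = thallium signal drop more than 5 SD beyond the mean of the no-compound control wells, seen in both duplicate plates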;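 also: signal is fluorescence rise after thallium addition divided by baseline fluorescence; plate controls were assay buffer only for no effect and full block by chlorpromazine control for full effect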
Target sequence (P35561 whole entry, looked up): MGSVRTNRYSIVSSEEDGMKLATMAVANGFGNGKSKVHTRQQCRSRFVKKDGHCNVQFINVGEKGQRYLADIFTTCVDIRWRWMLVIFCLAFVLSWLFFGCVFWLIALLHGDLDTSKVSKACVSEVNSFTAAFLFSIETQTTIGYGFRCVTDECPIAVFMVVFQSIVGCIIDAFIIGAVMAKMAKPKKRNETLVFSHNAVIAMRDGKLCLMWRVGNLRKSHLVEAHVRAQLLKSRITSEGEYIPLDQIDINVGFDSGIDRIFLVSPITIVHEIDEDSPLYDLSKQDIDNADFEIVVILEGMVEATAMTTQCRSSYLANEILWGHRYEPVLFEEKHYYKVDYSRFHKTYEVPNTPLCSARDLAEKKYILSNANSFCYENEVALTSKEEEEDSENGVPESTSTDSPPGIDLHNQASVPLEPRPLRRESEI
HEK293 Tl ctr: second counter-screen for KCNK9 modulators: effect in non-induced cells; shares compounds with KCNK9 inh; non-induced KCNK9-HEK293, FluxOR thallium flux; inhibition, % at 10 µM; actives 40% (n = 4,900); AID 492997;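 active = thallium signal drop beyond 5 SD of the untreated control mean, on both duplicate plates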;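 also: plate controls were buffer only IC0 wells for no effect and SID17386958 at its maximal inhibitory level for full effect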
* = called active by the depositor; i = inactive; . = no result given. Compounds with a hit are over-represented: about 4.1% of the library has one in this group of screens.

SMILES	KCNK3 block	Cl transport mod	KCNK9 inh	KCNQ1 block	hERG rescue	KCNQ1 act	KCNK9 inh conf	Kir2-1 spec	HEK293 Tl ctr
CC(C)Cn1c2c(c(O)c(C(=O)Nc3ncccc3O)c1=O)CCCC2	i	-1.84	-9.71*	i	-10.1	i	55.0%*	i	40.0%*
Cc1cccc(S(=O)(=O)N2CCN(Cc3ccc4c(c3)OCO4)CC2)c1	i	.	i	i	-7.5	i	i	i	i
CCC(O)(Cc1ccccn1)Cc1ccccn1	i	.	.	.	.	.	.	.	.
COc1ccc(/C=C2/SC(=S)N(NS(=O)(=O)c3ccc(C)cc3)C2=O)cc1	i	.	i	i	-10.3	12*	i	i	i
COC(=O)c1ccc(COc2ccccc2/C=C(\C#N)C(=O)Nc2c(C)cc(C)cc2C)cc1	i	1.1	-15.8*	i	-16.4	i	77.5%*	i	28.5%*
O=[N+]([O-])c1ccc(C2CCCC/C2=N/OCc2ccc(F)cc2)c([N+](=O)[O-])c1 (stereo not drawn)	i	0.789	-8.23*	i	-13.6	i	75.5%*	i	32.5%*
Cc1noc(C)c1NC(=O)N(C)C[C@H]1Oc2c(NC(=O)C3CCCCC3)cccc2C(=O)N([C@H](C)CO)C[C@@H]1C	i	.	.	.	.	.	.	.	.
O=C(NC1CCN(Cc2ccccc2)CC1)c1cccc(S(=O)(=O)Nc2cc(C(F)(F)F)ccc2Cl)c1	i	-0.336	i	i	-17.7	i	.	.	.
COc1ccccc1-c1ccc(SCc2ccc(C)cc2)nn1	i	0.317	i	i	-23.7	i	i	i	i
CCC(OC(=O)C(CC(C)C)NC(=O)c1ccccc1)C(=O)Nc1nnc(C)s1 (stereo not drawn)	i	.	.	.	.	.	.	.	.
COc1ccc(Br)cc1/C=N/NC(=O)c1ccc(COc2ccc3c(c2)CCC3)o1	i	0.651	i	i	-7.0	i	.	.	.
COc1ccccc1N1CCN(C2CCCN(C(=O)c3cccc(-c4ccco4)c3)C2)CC1 (stereo not drawn)	i	.	i	i	-14.8	i	i	i	i
COc1ccc(OCCN2CCCC2)cc1Nc1nnc(Cl)c(Nc2ccccc2S(C)(=O)=O)n1	i	.	.	.	.	.	.	.	.
O=C(c1ccc(F)cc1)N1CCC(C(=O)N2CCN(S(=O)(=O)c3cccc([N+](=O)[O-])c3)CC2)CC1	i	.	i	i	-10.8	i	.	.	.
CCC(NC(=O)c1cccc(Cn2cc([N+](=O)[O-])cn2)c1)c1ccc(C(C)C)cc1 (stereo not drawn)	i	-0.296	-14.5*	i	-9.3	i	61.5%*	i	41.5%*
C=CCOc1ccc(/C=C2\SC(=S)N(NS(=O)(=O)c3ccc(C)cc3)C2=O)cc1	i	.	i	i	-4.2	24*	i	i	i
Cc1ccc(-c2csc3ncnc(SCC(=O)NCC4CCCO4)c23)cc1 (stereo not drawn)	i	.	.	.	.	.	.	.	.
Cc1ccc(NC(=O)NC(=O)COc2ccccc2C(N)=O)c(C)c1	i	.	.	.	.	.	.	.	.
Cc1cccc(Nc2nc(-c3ccncc3)cs2)c1	i	-1.82	i	i	-8.6	i	.	.	.
O=C(COC(=O)CSc1ccc([N+](=O)[O-])cc1)NCCCc1ccccc1	i	.	i	i	-11.9	i	.	.	.
COc1cc(C)ccc1OCCOc1c(Cl)cc(Cl)cc1Cl	i	.	i	i	-11.6	i	.	.	.
CCCCC(=O)Nc1ccc2c(c1)nc(CCN1CCN(C)CC1)n2C	i	0.784	i	i	-9.7	i	.	.	.
OC(COC(c1ccccc1)c1ccccc1)CN1CCN(c2cccc(Cl)c2)CC1 (stereo not drawn)	i	.	i	i	-12.0	i	i	i	i
Cc1ccc(NC(=O)O/N=C2\CCCCC2c2ccc([N+](=O)[O-])cc2[N+](=O)[O-])cc1 (stereo not drawn)	i	-0.267	-10.2*	i	-5.9	i	65.0%*	i	32.0%*
O=C(NNC(=O)c1ccccc1Cl)c1ccc(-n2cncn2)c([N+](=O)[O-])c1	i	.	.	.	.	.	.	.	.
SMILES	KCNK3 block	Cl transport mod	KCNK9 inh	KCNQ1 block	hERG rescue	KCNQ1 act	KCNK9 inh conf	Kir2-1 spec	HEK293 Tl ctr
C[C@]12CCC[C@H](O1)c1c(cc3c(c1O)C(=O)c1c(O)cc(O)cc1C3=O)O2	-10.2*	.	-12.4*	14*	-5.2	i	57.5%*	i	42.5%*
Cc1cc(C(=O)CCC(=O)N2CCN(c3ccccc3F)CC2)c(C)s1	i	-2	i	i	-25.5	i	i	i	i
COc1ccc(Sc2nnc(Cc3ccccc3)c3ccccc23)cc1	i	-1.38	-14.7*	i	-6.8	i	i	i	27.0%*
Cc1oc(-c2ccccc2Cl)nc1Cn1cccc1C1=NC(c2ccccc2)CO1 (stereo not drawn)	i	-0.0701	-12.7*	6*	-5.7	i	54.0%*	i	52.0%*
O=C(CN1C(=O)NC2(CCCC2)C1=O)OCCOc1ccc(Cl)cc1Cl	i	.	i	i	-9.2	i	.	.	.
NNC(=O)c1nnsc1-c1csnn1	i	.	.	.	.	.	.	.	.
CC(/C=N/Nc1nc(N2CCCCC2)nc(N2CCCCC2)n1)=C\c1ccccc1	i	-0.399	-12.2*	i	-6.7	i	55.0%*	i	27.0%*
O=C(COc1ccccc1)Nc1ccccc1N1CCN(c2ccc(F)cc2)CC1	i	0.212	-8.64*	i	-2.5	i	i	i	27.5%*
O=C(O)C1CC(c2ccccc2)=Nc2ccccc2S1 (stereo not drawn)	i	0.454	i	i	-8.0	i	.	.	.
Cc1cccc(C)c1OCC(O)CN1CCN(c2ccccc2)CC1 (stereo not drawn)	i	-0.754	i	i	-15.6	i	i	i	i
COc1ccccc1/C=C/C=N/N1CCN(Cc2ccccc2)CC1	i	-0.808	i	i	-8.2	i	i	i	i
COc1ccc(C(=O)c2cc(OC)c(OC)c(OC)c2)cc1OC	i	.	.	.	.	.	.	.	.
O=C(c1cc([N+](=O)[O-])ccc1Cl)N1c2ccccc2Sc2ccccc21	i	-0.383	-11.7*	i	-11.9	i	61.0%*	i	45.0%*
O=[N+]([O-])c1ccc(C(=S)N2CCC(Cc3ccccc3)CC2)cc1	i	-1.19	-12.7*	i	-6.5	i	i	i	i
O=C(CCc1ccc(CCC(=O)c2cccs2)s1)c1cccs1	i	-0.0135	-11.3*	i	-10.8	i	57.0%*	i	38.0%*
Cc1ccc2sc(N(CCN(C)C)C(=O)c3ccc4ccccc4c3)nc2c1C	i	.	i	i	-11.8	i	i	i	i
